Experimental data published in ChEMBL document CHEMBL1128176 (J Med Chem, 1995).

How the values were obtained:
[1] = target: T1, Leukotriene B4 receptor (Homo sapiens, UniProt Q9NPC1+Q15722); assay: Binding affinity towards human LTB4 receptor measured as inhibition of binding of [3H]LTB4 to isolated human neutrophils
[2] = target: T1, Leukotriene B4 receptor; assay: Inhibition of LTB4 induced expression of human neutrophil integrin CD11b/CD18.; assay type: functional
In short: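 Human neutrophils stimulated with LTB4; test agents, mostly as sodium salts, dissolved in dilute sodium bicarbonate vehicle. Integrin CD11b/CD18 surface expression read by flow cytometry. IC50 derived from inhibition of LTB4-induced up-regulation. Where SEM is given, the value is the mean of at least four determinations.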

[3] = target: Leukotriene B4 receptor (Cavia porcellus); assay: Binding affinity towards Leukotriene B4 receptor guinea pig lung membrane using [3H]LTB4 as radioligand

Ki [1] | IC50 [2] | Ki [3] | SMILES
390 nM | 220 nM | 55 nM | CCc1cc(-c2ccc(F)cc2)c(O)cc1OCCCOc1cccc(Oc2ccccc2C(=O)O)c1Cc1ccccc1
34 nM | 14 nM | 16 nM | CCCCc1c(OCCCOc2cc(O)c(-c3ccc(F)cc3)cc2CC)cccc1Oc1ccccc1C(=O)O
8 nM | 31 nM | 3.8 nM | CCc1cc(-c2ccc(F)cc2)c(O)cc1OCCCOc1ccccc1CCC(=O)O
39 nM | 5.1 nM | 19 nM | CCCc1c(OCCCCOc2cc(O)c(-c3ccc(F)cc3)cc2CC)cccc1Oc1ccccc1C(=O)O
0.47 nM | – | 0.04 nM | CCc1cc(-c2ccc(F)cc2)c(O)cc1OCCCOc1ccc2c(=O)c3cc(C(=O)O)ccc3oc2c1CCC(=O)O
2.3 nM | 13 nM | – | CCc1cc(-c2ccc(F)cc2)c(O)cc1OCCCOc1cccc(OCCCCC(=O)O)c1CCC(=O)O
19 nM | 11 nM | 16 nM | CCCc1c(OCCCOc2cc(O)c(-c3ccccc3)cc2CC)cccc1Oc1ccccc1C(=O)O
3.3 nM | 110 nM | 2.8 nM | CCCc1c(OCCCOc2cc(O)c(-c3ccccc3)cc2CC)ccc2c1OC(C(=O)O)CC2 (stereo not drawn)
48 nM | 2.7 nM | 19 nM | CCCc1c(OCCCOc2cc(O)c(-c3ccc(F)cc3)cc2CC)cccc1Oc1cc(F)ccc1C(=O)O
35 nM | 13 nM | 11 nM | CCCc1c(OCCCOc2cc(O)c(-c3ccc(F)cc3)cc2CC)cccc1C(=O)c1ccccc1C(=O)O
3.1 nM | 7.8 nM | – | CCc1cc(-c2ccc(F)cc2)c(O)cc1OCCCOc1cccc(OCCCCC(=O)N(C)C)c1CCC(=O)O
22 nM | – | 12 nM | CCc1cc(-c2ccccc2)c(O)cc1OCCCOc1ccc2c(=O)c3ccccc3oc2c1CCC(=O)O
10 nM | 3.2 nM | 14 nM | CCCc1c(OCCCOc2cc(O)c(-c3ccccc3)cc2CC)cccc1Oc1cccc(F)c1C(=O)O
33 nM | – | – | CCc1cc(-c2cccc(C(F)(F)F)c2)c(O)cc1OCCCCCC(C)(C)c1nn[nH]n1
16 nM | – | – | CCc1cc(-c2ccc(N(C)C)cc2)c(O)cc1OCCCCCC(C)(C)c1nn[nH]n1
350 nM | 7.4 nM | 11 nM | CCCc1c(OCCCOc2cc(O)c(-c3ccc(F)cc3)cc2CC)cccc1Sc1ccccc1C(=O)O
8.3 nM | 64 nM | 6.4 nM | CCc1cc(-c2ccc(F)cc2)c(O)cc1OCCCOc1cccc(OC)c1CCC(=O)O
14 nM | 95 nM | 1.4 nM | CCCc1c(OCCCOc2cc(O)c(-c3ccc(F)cc3)cc2CC)cccc1[S+]([O-])c1ccccc1C(=O)O (stereo not drawn)
2.3 nM | – | – | CCc1cc(-c2ccc(F)cc2)c(O)cc1OCCCOc1cccc(OCCCCc2nnn[nH]2)c1CCC(=O)O
9.3 nM | – | – | CCCc1cc(CC)c(OCCCCCC(C)(C)c2nn[nH]n2)cc1O
3.8 nM | 17 nM | 4.4 nM | CCCc1c(OCCCOc2cc(O)c(-c3ccc(F)cc3)cc2CC)ccc2c1OC(C(=O)O)CC2 (stereo not drawn)
453 nM | – | – | CCc1cc(-c2ccccn2)c(O)cc1OCCCCCC(C)(C)c1nn[nH]n1
36 nM | 8.5 nM | 14 nM | CCc1cc(-c2ccc(F)cc2)c(O)cc1OCCCOc1cccc(Oc2ccccc2C(=O)O)c1CC(C)C
15 nM | – | 15 nM | CCc1cc(-c2ccc(F)cc2)c(O)cc1OCCCOc1ccccc1CCc1nnn[nH]1
150 nM | 9.5 nM | 6.8 nM | CCCc1c(OCCCCCOc2cc(O)c(-c3ccc(F)cc3)cc2CC)cccc1Oc1ccccc1C(=O)O
4.4 nM | 2.5 nM | 9.5 nM | CCCc1c(OCCCOc2cc(O)c(-c3ccc(F)cc3)cc2CC)cccc1Oc1cccc(F)c1C(=O)O
210 nM | 7.8 nM | 8.4 nM | CCCc1c(OCCCOc2cc(O)c(-c3ccc(F)cc3)cc2CC)cccc1Oc1ccccc1CC(=O)O
17 nM | 3.3 nM | 6.6 nM | CCCc1c(OCCCOc2cc(O)c(-c3ccc(F)cc3)cc2CC)cccc1Oc1ccccc1C(=O)O [ETALOCIB]
36 nM | – | 4 nM | CCc1cc(-c2ccc(F)cc2)c(O)cc1OCCCOc1ccc2c(=O)c3ccccc3oc2c1CCC(=O)O
0.51 nM | – | 0.11 nM | CCc1cc(-c2ccccc2)c(O)cc1OCCCOc1ccc2c(=O)c3cc(C(=O)O)ccc3oc2c1CCC(=O)O
